Test results published in ChEMBL document CHEMBL4689842, “EUbOPEN Chemogenomics Library wave 1” (2021).

Test system: HEK-293T
Assay: Multiplex assay against HEK293T;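 for Population Tubulin-Different-Phenotype (%): share of the cells with healthy nuclei that show this phenotype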
Assay type: toxicity, cell-based
Conditions: human
Procedure, shortened: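 Phenotypes for tubulin, mitochondrial mass and membrane permeability are expressed as per cents of healthy-nucleus cells. Cells were stained live at seeding with Hoechst33342, BioTracker Green Microtubule Cytoskeleton Dye, MitoTracker Red and Annexin V Alexa Fluor 680, then imaged after compound addition on a CQ1 microscope at 37°C and 5% CO2. Machine-learning gating in CellPathfinder separated Hoechst high-intensity objects from normal cells, divided normal cells by nuclear state (healthy, pyknosed, fragmented) and divided pyknosed cells into mitotic or apoptotic.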

[1] = 12 h, 1 µM, compound concentration 1 uM, replicate 1
[2] = 12 h, 1 µM, compound concentration 1 uM, replicate 2
[3] = 12 h, 10 µM, compound concentration 10 uM, replicate 1
[4] = 12 h, 10 µM, compound concentration 10 uM, replicate 2
[5] = 24 h, 1 µM, compound concentration 1 uM, replicate 1
[6] = 24 h, 1 µM, compound concentration 1 uM, replicate 2
[7] = 24 h, 10 µM, compound concentration 10 uM, replicate 1
[8] = 24 h, 10 µM, compound concentration 10 uM, replicate 2
[9] = 48 h, 1 µM, compound concentration 1 uM, replicate 1
[10] = 48 h, 1 µM, compound concentration 1 uM, replicate 2
[11] = 48 h, 10 µM, compound concentration 10 uM, replicate 1
[12] = 48 h, 10 µM, compound concentration 10 uM, replicate 2

Structure (SMILES): CCn1c(-c2nonc2N)nc2cnc(Oc3cccc(NC(=O)c4ccc(OCCN5CCOCC5)cc4)c3)cc21 [GSK-269962A]
- Population Apoptotic (%) [1]: 44%
- Population Fragmented Nuclei (%) [1]: 14%
- Population Healthy Nuclei (%) [1]: 26%
- Population Hoechst High Intensity Objects (%) [1]: 17%
- Population Membrane Permeable-Phenotype (%) [1]: 3%
- Population Mitochondria Different-Phenotype (%) [1]: 75%
- Population Mitotic Cells (%) [1]: 55%
- Population Normal (%) [1]: 82%
- Population Pyknosed Nuclei (%) [1]: 58%
- Population Tubulin-Different-Phenotype (%) [1]: 55%
- Total Cell Count [1]: 262
- Population Apoptotic (%) [2]: 12%
- Population Fragmented Nuclei (%) [2]: 8%
- Population Healthy Nuclei (%) [2]: 44%
- Population Hoechst High Intensity Objects (%) [2]: 6%
- Population Membrane Permeable-Phenotype (%) [2]: 5%
- Population Mitochondria Different-Phenotype (%) [2]: 21%
- Population Mitotic Cells (%) [2]: 87%
- Population Normal (%) [2]: 93%
- Population Pyknosed Nuclei (%) [2]: 46%
- Population Tubulin-Different-Phenotype (%) [2]: 21%
- Total Cell Count [2]: 251
- Population Apoptotic (%) [3]: 61%
- Population Fragmented Nuclei (%) [3]: 7%
- Population Healthy Nuclei (%) [3]: 20%
- Population Hoechst High Intensity Objects (%) [3]: 12%
- Population Membrane Permeable-Phenotype (%) [3]: 1%
- Population Mitochondria Different-Phenotype (%) [3]: 98%
- Population Mitotic Cells (%) [3]: 38%
- Population Normal (%) [3]: 87%
- Population Pyknosed Nuclei (%) [3]: 72%
- Population Tubulin-Different-Phenotype (%) [3]: 100%
- Total Cell Count [3]: 284
- Population Apoptotic (%) [4]: 54%
- Population Fragmented Nuclei (%) [4]: 4%
- Population Healthy Nuclei (%) [4]: 13%
- Population Hoechst High Intensity Objects (%) [4]: 7%
- Population Membrane Permeable-Phenotype (%) [4]: 0%
- Population Mitochondria Different-Phenotype (%) [4]: 100%
- Population Mitotic Cells (%) [4]: 45%
- Population Normal (%) [4]: 92%
- Population Pyknosed Nuclei (%) [4]: 81%
- Total Cell Count [4]: 186
- Population Apoptotic (%) [5]: 56%
- Population Fragmented Nuclei (%) [5]: 18%
- Population Healthy Nuclei (%) [5]: 30%
- Population Hoechst High Intensity Objects (%) [5]: 16%
- Population Membrane Permeable-Phenotype (%) [5]: 1%
- Population Mitochondria Different-Phenotype (%) [5]: 75%
- Population Mitotic Cells (%) [5]: 43%
- Population Normal (%) [5]: 83%
- Population Pyknosed Nuclei (%) [5]: 51%
- Population Tubulin-Different-Phenotype (%) [5]: 43%
- Total Cell Count [5]: 254
- Population Apoptotic (%) [6]: 11%
- Population Fragmented Nuclei (%) [6]: 12%
- Population Healthy Nuclei (%) [6]: 61%
- Population Hoechst High Intensity Objects (%) [6]: 3%
- Population Membrane Permeable-Phenotype (%) [6]: 4%
- Population Mitochondria Different-Phenotype (%) [6]: 17%
- Population Mitotic Cells (%) [6]: 88%
- Population Normal (%) [6]: 96%
- Population Pyknosed Nuclei (%) [6]: 26%
- Population Tubulin-Different-Phenotype (%) [6]: 31%
- Total Cell Count [6]: 267
- Population Apoptotic (%) [7]: 74%
- Population Fragmented Nuclei (%) [7]: 12%
- Population Healthy Nuclei (%) [7]: 31%
- Population Hoechst High Intensity Objects (%) [7]: 12%
- Population Membrane Permeable-Phenotype (%) [7]: 4%
- Population Mitochondria Different-Phenotype (%) [7]: 96%
- Population Mitotic Cells (%) [7]: 25%
- Population Normal (%) [7]: 87%
- Population Pyknosed Nuclei (%) [7]: 56%
- Population Tubulin-Different-Phenotype (%) [7]: 98%
- Total Cell Count [7]: 276
- Population Apoptotic (%) [8]: 72%
- Population Fragmented Nuclei (%) [8]: 6%
- Population Healthy Nuclei (%) [8]: 22%
- Population Hoechst High Intensity Objects (%) [8]: 6%
- Population Membrane Permeable-Phenotype (%) [8]: 5%
- Population Mitochondria Different-Phenotype (%) [8]: 87%
- Population Mitotic Cells (%) [8]: 28%
- Population Normal (%) [8]: 93%
- Population Pyknosed Nuclei (%) [8]: 70%
- Population Tubulin-Different-Phenotype (%) [8]: 97%
- Total Cell Count [8]: 189
- Population Apoptotic (%) [9]: 56%
- Population Fragmented Nuclei (%) [9]: 18%
- Population Healthy Nuclei (%) [9]: 23%
- Population Hoechst High Intensity Objects (%) [9]: 19%
- Population Membrane Permeable-Phenotype (%) [9]: 4%
- Population Mitochondria Different-Phenotype (%) [9]: 54%
- Population Mitotic Cells (%) [9]: 43%
- Population Normal (%) [9]: 80%
- Population Pyknosed Nuclei (%) [9]: 58%
- Population Tubulin-Different-Phenotype (%) [9]: 45%
- Total Cell Count [9]: 255
- Population Apoptotic (%) [10]: 41%
- Population Fragmented Nuclei (%) [10]: 20%
- Population Healthy Nuclei (%) [10]: 66%
- Population Hoechst High Intensity Objects (%) [10]: 3%
- Population Membrane Permeable-Phenotype (%) [10]: 5%
- Population Mitochondria Different-Phenotype (%) [10]: 12%
- Population Mitotic Cells (%) [10]: 58%
- Population Normal (%) [10]: 96%
- Population Pyknosed Nuclei (%) [10]: 12%
- Population Tubulin-Different-Phenotype (%) [10]: 30%
- Total Cell Count [10]: 329
- Population Apoptotic (%) [11]: 80%
- Population Fragmented Nuclei (%) [11]: 18%
- Population Healthy Nuclei (%) [11]: 40%
- Population Hoechst High Intensity Objects (%) [11]: 11%
- Population Membrane Permeable-Phenotype (%) [11]: 1%
- Population Mitochondria Different-Phenotype (%) [11]: 97%
- Population Mitotic Cells (%) [11]: 19%
- Population Normal (%) [11]: 88%
- Population Pyknosed Nuclei (%) [11]: 41%
- Population Tubulin-Different-Phenotype (%) [11]: 97%
- Total Cell Count [11]: 286
- Population Apoptotic (%) [12]: 82%
- Population Fragmented Nuclei (%) [12]: 5%
- Population Healthy Nuclei (%) [12]: 56%
- Population Hoechst High Intensity Objects (%) [12]: 7%
- Population Mitochondria Different-Phenotype (%) [12]: 89%
- Population Mitotic Cells (%) [12]: 17%
- Population Normal (%) [12]: 92%
- Population Pyknosed Nuclei (%) [12]: 38%
- Population Tubulin-Different-Phenotype (%) [12]: 99%
- Total Cell Count [12]: 192
